ChEMBL document CHEMBL1129471, “Orally active squalene synthase inhibitors: bis((acyloxy)alkyl) prodrugs of the alpha-phosphonosulfonic acid moiety” (J Med Chem, 1996)

Tests used:
Format in all cases: functional
Rattus norvegicus [1] = experiment: Compound was tested for inhibition of cholesterol biosynthesis in rats by intravenous (iv) dosing.
In short: (§1)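 Fasted rats, dosed orally or intravenously as the line states; the read-out is inhibition of cholesterol biosynthesis from acetate.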

Rattus norvegicus [2] = experiment: Compound was tested for inhibition of cholesterol biosynthesis in rats by oral dosing (po).; in short: as §1
Rattus norvegicus [3] = organism: Rattus norvegicus; experiment: (§2) Esterase susceptibility was determined from the initial rate of aldehyde release upon incubation of the prodrug with homogenized rat small intestinal mucosa relative to compound 9
Rattus norvegicus [4] = experiment: Compound was tested for inhibition of cholesterol biosynthesis in rats by oral dose of 28 uM/Kg; details: at 28 µmol/kg
Rattus norvegicus [5] = organism: Rattus norvegicus; experiment: as §2; remark: listed apart in the source
In short: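 A rat intestinal mucosal esterase preparation was incubated with 200 μM prodrug in 20 mM Tris, pH 7.0, at 37 °C. Timed aliquots were quenched with 0.5 M sodium acetate, pH 3.8. Released aldehyde was measured colorimetrically with methylbenzothiazolinehydrazone/ferric chloride (A625) against an aldehyde standard curve. Initial rate is given as pmol aldehyde/min per esterase unit, normalised to a reference prodrug.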

Rattus norvegicus [6] = experiment: Compound was tested for inhibition of cholesterol biosynthesis in rats by intravenous (iv) dose of 4 uM/Kg; in short: as §1
Rattus norvegicus [7] = experiment: Compound was tested for inhibition of cholesterol biosynthesis in rats by intravenous (iv) dose of 22 uM/Kg; in short: as §1

Compound	ED50 (Rattus norvegicus [1]) [µmol/kg]	ED50 (Rattus norvegicus [2]) [µmol/kg]	Relative esterase susceptibility (Rattus norvegicus [3])	further results
CC(C)=CCC/C(C)=C/CC/C(C)=C/CCCC(P(=O)(O)O)S(=O)(=O)O (centres undefined)	0.25	16.5		
CC(C)=CCC/C(C)=C/CC/C(C)=C/CCCC(P(=O)(OCOC(=O)c1ccccc1)OCOC(=O)c1ccccc1)S(=O)(=O)[O-].[K+] (centres undefined)	1.5	15	1.5	
O=P(O)(O)C(CCCc1cccc(Oc2ccccc2)c1)S(=O)(=O)O (centres undefined)	0.2	19.5		
CCC(=O)OC(C)OP(=O)(OC(C)OC(=O)CC)C(CCCc1cccc(Oc2ccccc2)c1)S(=O)(=O)[O-].[K+] (centres undefined)		12.6	17	
CC(C)C(=O)OC(OP(=O)(OC(OC(=O)C(C)C)C(C)C)C(CCCc1cccc(Oc2ccccc2)c1)S(=O)(=O)[O-])C(C)C.[K+] (centres undefined)				Inhibition (Rattus norvegicus [4]): -45%
CCC(=O)OC(OP(=O)(OC(OC(=O)CC)C(C)C)C(CCCc1cccc(Oc2ccccc2)c1)S(=O)(=O)O)C(C)C (centres undefined)		7.9		
CCC(=O)OC(C)OP(=O)(OC(C)OC(=O)CC)C(CCC/C=C(\C)CC/C=C(\C)CCC=C(C)C)S(=O)(=O)[O-].[K+] (centres undefined)	7	11.6	1.7	
CCC(=O)OC(CC)OP(=O)(OC(CC)OC(=O)CC)C(CCCc1cccc(Oc2ccccc2)c1)S(=O)(=O)O (centres undefined)		10.9		
CC(C)=CCC/C(C)=C/CC/C(C)=C/CCCC(P(=O)(OCOC(=O)C(C)C)OCOC(=O)C(C)C)S(=O)(=O)[O-].[K+] (centres undefined)	1.7	18.8		Relative esterase susceptibility (Rattus norvegicus [5]): 8.1
CC(C)=CCC/C(C)=C/CC/C(C)=C/CCCC(P(=O)(OCOC(=O)CC1CCCCC1)OCOC(=O)CC1CCCCC1)S(=O)(=O)[O-].[K+] (centres undefined)		4.1	0.49	Inhibition (Rattus norvegicus [6]): -35%
CC(C)=CCC/C(C)=C/CC/C(C)=C/CCCC(P(=O)(OC(C)OC(=O)c1ccccc1)OC(C)OC(=O)c1ccccc1)S(=O)(=O)[O-].[K+] (centres undefined)			0.21	Inhibition (Rattus norvegicus [4]): -33%
CCCCCCC(=O)OCOP(=O)(OCOC(=O)CCCCCC)C(CCC/C=C(\C)CC/C=C(\C)CCC=C(C)C)S(=O)(=O)[O-].[K+] (centres undefined)	0.18	14	6.5	
CC(C)(C)C(=O)OCOP(=O)(OCOC(=O)C(C)(C)C)C(CCCc1cccc(Oc2ccccc2)c1)S(=O)(=O)[O-].[K+] (centres undefined)	1.7	3.5	15	
CC(OC(=O)C(C)(C)C)OP(=O)(OC(C)OC(=O)C(C)(C)C)C(CCCc1cccc(Oc2ccccc2)c1)S(=O)(=O)[O-].[K+] (centres undefined)		12.8	0.45	
CCC(=O)OC(OP(=O)(OC(OC(=O)CC)C(C)C)C(CCC/C=C(\C)CC/C=C(\C)CCC=C(C)C)S(=O)(=O)[O-])C(C)C.[K+] (centres undefined)			1.1	Inhibition (Rattus norvegicus [4]): -43%
CC(C)=CCC/C(C)=C/CC/C(C)=C/CCCC(P(=O)(OCOC(=O)C(C)(C)C)OCOC(=O)C(C)(C)C)S(=O)(=O)[O-].[K+] (centres undefined)		3.9	1	Inhibition (Rattus norvegicus [7]): -40%
CC(OC(=O)C(C)C)OP(=O)(OC(C)OC(=O)C(C)C)C(CCCc1cccc(Oc2ccccc2)c1)S(=O)(=O)O (centres undefined)		10.1		
CC(C)=CCC/C(C)=C/CC/C(C)=C/CCCC(P(=O)(OC(C)OC(=O)C(C)(C)C)OC(C)OC(=O)C(C)(C)C)S(=O)(=O)[O-].[K+] (centres undefined)			0.2	Inhibition (Rattus norvegicus [4]): -35%
